In ChEMBL document CHEMBL4477241, “Structure-Activity Relationship Studies for Enhancer of Zeste Homologue 2 (EZH2) and Enhancer of Zeste Homologue 1 (EZH1) Inhibitors” (J Med Chem, 2016):

Tests used:
[1] = biological target: Histone-lysine N-methyltransferase EZH2 (Homo sapiens, UniProt O75530+Q15022+Q15910); assay: Inhibition of EZH2 histone methyltransferase activity of EZH2/EED/SUZ12 protein complex (unknown origin) using histone H3 peptide as substrate (21 to 44 residues) in presence of [3H]-S-adenosylmethionine after 2 hrs by scintillation proximity assay
Summary of the method: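 20 nM EZH2 trimeric complex with 2 μM 3H-SAM and 1 μM biotinylated H3(21–44) in 20 mM Tris-HCl pH 8, 5 mM DTT, 0.01% Triton X-100. Incubated 1 h at 23 °C, quenched with guanidine hydrochloride, then 2 h streptavidin flash-plate capture. Activity scaled between no-compound and no-enzyme counts.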

[2] = biological target: T1, Histone-lysine N-methyltransferase EZH1 (Homo sapiens, UniProt Q92800); assay: Inhibition of EZH1 histone methyltransferase activity of EZH1/EED/SUZ12/RBBP4/AEBP2 protein complex (unknown origin) using histone H3 peptide as substrate (21 to 44 residues) in presence of [3H]-S-adenosylmethionine after 2 hrs by scintillation proximity assay
T1 sequence (Q92800 whole entry): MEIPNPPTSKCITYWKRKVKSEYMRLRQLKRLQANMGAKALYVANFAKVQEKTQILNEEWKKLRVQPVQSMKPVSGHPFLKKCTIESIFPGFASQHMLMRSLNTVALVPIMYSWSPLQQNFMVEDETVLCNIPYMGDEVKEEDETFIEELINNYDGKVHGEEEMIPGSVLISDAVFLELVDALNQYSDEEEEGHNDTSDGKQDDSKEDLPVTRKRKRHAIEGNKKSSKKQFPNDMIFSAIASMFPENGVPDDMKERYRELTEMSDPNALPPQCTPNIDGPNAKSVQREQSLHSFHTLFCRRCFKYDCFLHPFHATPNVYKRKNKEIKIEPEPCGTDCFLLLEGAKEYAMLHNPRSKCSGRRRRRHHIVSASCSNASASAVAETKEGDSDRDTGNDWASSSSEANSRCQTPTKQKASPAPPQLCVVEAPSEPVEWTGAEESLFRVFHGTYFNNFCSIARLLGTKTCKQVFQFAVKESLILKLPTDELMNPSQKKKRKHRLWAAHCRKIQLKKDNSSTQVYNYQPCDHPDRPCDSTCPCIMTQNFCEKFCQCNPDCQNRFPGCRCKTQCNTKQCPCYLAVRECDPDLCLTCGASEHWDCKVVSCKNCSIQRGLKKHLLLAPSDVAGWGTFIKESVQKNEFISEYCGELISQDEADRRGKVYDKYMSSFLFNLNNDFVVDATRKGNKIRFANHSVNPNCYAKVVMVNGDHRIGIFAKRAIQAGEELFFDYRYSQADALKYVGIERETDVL
Summary of the method: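 10 nM EZH1 pentameric complex with 4 μM 3H-SAM and 1 μM biotinylated H3(21–44) in 20 mM Tris-HCl pH 8, 5 mM DTT, 0.01% Triton X-100. Reaction run 1 h at 23 °C, stopped with guanidine hydrochloride, then captured 2 h on a streptavidin flash plate. Counts normalized to no-compound (100%) and no-enzyme (0%) controls.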

Histone-lysine N-methyltransferase EZH2, sequence (Q15910 whole entry, the tested form may be a part, one chain of several): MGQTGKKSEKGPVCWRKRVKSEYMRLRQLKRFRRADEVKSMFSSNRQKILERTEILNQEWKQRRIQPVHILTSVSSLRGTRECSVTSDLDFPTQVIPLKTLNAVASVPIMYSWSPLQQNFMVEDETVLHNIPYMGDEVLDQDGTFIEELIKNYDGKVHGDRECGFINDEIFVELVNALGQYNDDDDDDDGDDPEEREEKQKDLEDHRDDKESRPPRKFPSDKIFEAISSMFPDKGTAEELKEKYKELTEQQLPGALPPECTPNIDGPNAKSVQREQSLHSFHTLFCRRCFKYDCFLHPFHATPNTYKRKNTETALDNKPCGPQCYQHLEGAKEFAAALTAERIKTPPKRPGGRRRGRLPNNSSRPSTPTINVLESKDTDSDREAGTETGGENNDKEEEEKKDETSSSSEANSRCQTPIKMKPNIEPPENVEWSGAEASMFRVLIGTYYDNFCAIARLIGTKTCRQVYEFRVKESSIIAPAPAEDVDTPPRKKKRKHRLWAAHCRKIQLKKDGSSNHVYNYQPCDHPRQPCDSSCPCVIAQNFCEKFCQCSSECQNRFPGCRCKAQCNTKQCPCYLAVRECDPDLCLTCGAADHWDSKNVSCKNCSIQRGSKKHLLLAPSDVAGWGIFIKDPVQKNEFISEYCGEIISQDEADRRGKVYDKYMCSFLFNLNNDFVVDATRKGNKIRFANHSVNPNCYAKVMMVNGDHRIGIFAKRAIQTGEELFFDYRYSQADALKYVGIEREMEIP

Structure (SMILES) | IC50 [1] [nM] | IC50 [2] [nM]
CC(C)N1CCN(c2ccc(-c3cc(C(=O)NC4CC(C)(C)NC(C)(C)C4)c4cnn(C(C)C)c4c3)cn2)CC1 | > 10000 | > 10000
CCCc1cc(C)[nH]c(=O)c1CNC(=O)c1cc(-c2ccc(N3CCN(C(C)C)CC3)nc2)cc2c1cnn2C1CCCCC1 | < 10 | 
CCCCc1cc(C)[nH]c(=O)c1CNC(=O)c1cc(-c2ccc(N3CCN(C(C)C)CC3)nc2)cc2c1cnn2C(C)C | < 10 | 160
CCCc1cc(C)[nH]c(=O)c1CNC(=O)c1cc(-c2ccc(N3CCN(C(C)C)CC3)nc2)cc2c1cnn2C(C)C | < 10 | 
CCCc1cc(C)[nH]c(=O)c1CNC(=O)c1cc(N2CCNCC2)cc2c1cnn2C(C)C | 17 | 880
Cc1ncc(CNC(=O)c2cc(-c3ccc(N4CCN(C(C)C)CC4)nc3)cc3c2cnn3C(C)C)c(=O)[nH]1 | > 2300 | > 10000
CCc1cc(C)[nH]c(=O)c1CNC(=O)c1cc(-c2ccc(N3CCN(C(C)C)CC3)nc2)cc2c1cnn2C(C)C | 12 | 810
CCC(C)c1cc(C)c(CNC(=O)c2cc(-c3ccc(N4CCN(C(C)C)CC4)nc3)cc3c2cnn3C(C)C)c(=O)[nH]1 (stereo not drawn) | 32 | > 1250
CCCc1cc(C)[nH]c(=O)c1CNC(=O)c1cn2ccc(-c3ccc(N4CCN(C(C)C)CC4)nc3)cc2n1 | > 10000 | > 10000
CCCc1cc(C)[nH]c(=O)c1CNC(=O)c1nn(C(C)C)c2cc(-c3ccc(N4CCN(C(C)C)CC4)nc3)ccc12 | > 5000 | > 5000
Cc1[nH]c(=O)c(CNC(=O)c2cc(-c3ccc(N4CCN(C(C)C)CC4)nc3)cc3c2cnn3C(C)C)c2c1CCC2 | 32 | > 2500
CCc1c(C)c[nH]c(=O)c1CNC(=O)c1cc(-c2ccc(N3CCN(C(C)C)CC3)nc2)cc2c1cnn2C(C)C | 1020 | > 5000
CCCc1cc(C)[nH]c(=O)c1CNC(=O)c1cc(-c2ccc(N3CCN(CC)CC3)nc2)cc2c1cnn2C(C)C | < 10 | 88
CCCc1cc(C)[nH]c(=O)c1CNC(=O)c1cc(-c2ccc(N3CCN(C(C)C)CC3)nc2)cc2c1cnn2CC1CCCC1 | 149 | > 2500
CCCc1cc(C)[nH]c(=O)c1CNC(=O)c1cc(C2CCNCC2)cc2c1cnn2C(C)C | 11 | 613
Cc1[nH]c(=O)c(CNC(=O)c2cc(-c3ccc(N4CCN(C(C)C)CC4)nc3)cc3c2cnn3C(C)C)c2c1CCCC2 | > 2500 | > 2500
CCCc1cc(C)[nH]c(=O)c1CNC(=O)c1cc(-c2ccccc2)cc2c1cnn2C(C)C | 41 | > 1250
Cc1cc(CC(C)C)c(CNC(=O)c2cc(-c3ccc(N4CCN(C(C)C)CC4)nc3)cc3c2cnn3C(C)C)c(=O)[nH]1 | < 10 | 211
CCCc1cc(C)[nH]c(=O)c1CNC(=O)c1cc(-c2ccc(N3CCN(C(C)C)CC3)nc2)cc2c1cnn2CC1CCC1 | 57 | > 2500
Cc1[nH]c(=O)c(CNC(=O)c2cc(-c3ccc(N4CCN(C(C)C)CC4)nc3)cc3c2cnn3C(C)C)c(C)c1C | 328 | > 5000
Cc1cc(-c2ccccc2)[nH]c(=O)c1CNC(=O)c1cc(-c2ccc(N3CCN(C(C)C)CC3)nc2)cc2c1cnn2C(C)C | > 10000 | > 10000
CCCc1cc(C)[nH]c(=O)c1CNC(=O)c1cc(-c2ccc(N3CCNCC3)nc2)cc2c1cnn2C(C)C | < 10 | 60
CCCc1cc(C)[nH]c(=O)c1CNC(=O)c1cc(-c2ccccn2)cc2c1cnn2C(C)C | 24 | 681
CCCc1cc(C)[nH]c(=O)c1CNC(=O)c1cc(-c2ccc(F)cn2)cc2c1cnn2C(C)C | 22 | 773
Cc1cc(C)c(CNC(=O)c2cc(-c3ccc(N4CCN(C(C)C)CC4)nc3)cc3c2cnn3C(C)C)c(=O)[nH]1 |  | > 2500
CCCc1cc(C)[nH]c(=O)c1CNC(=O)c1cc(-c2ccc(C(F)(F)F)cn2)cc2c1cnn2C(C)C | 64 | > 5000
CCCc1cc(C)[nH]c(=O)c1CNC(=O)c1cc(-c2ccc(N3CCN(C(C)C)CC3)nc2)cc2c1cnn2C(C)(C)C | < 10 | 127

Structure (SMILES) | IC50 [1] [nM] | IC50 [2] [nM]
CCCc1cc(C)[nH]c(=O)c1CNC(=O)c1cc(-c2ccc(N3CCN(C(C)C)CC3)nc2)cc2c1cnn2Cc1ccccc1 | 280 | > 5000
CCCc1cc(C)[nH]c(=O)c1CNC(=O)c1cc(-c2ccc(N3CCN(C(C)C)CC3)nc2)cc2c1cnn2C1CCCCCC1 | 117 | > 2500
CCCc1cc(C)[nH]c(=O)c1CNC(=O)c1cc(-c2ccc(N3CCN(C(C)C)CC3)nc2)cc2nn(C(C)C)cc12 | 384 | > 2500
CCCc1cc(C)[nH]c(=O)c1CNC(=O)c1cc(-c2ccc(N3CCN(C(C)C)CC3)nc2)cc2c1cnn2C(CC)CC | < 10 | 126
CC(C)N1CCN(c2ccc(-c3cc(C(=O)NCc4cnc[nH]c4=O)c4cnn(C(C)C)c4c3)cn2)CC1 | > 10000 | > 10000
CCCCC(CC)Cn1ncc2c(C(=O)NCc3c(CCC)cc(C)[nH]c3=O)cc(-c3ccc(N4CCN(C(C)C)CC4)nc3)cc21 (stereo not drawn) | 1110 | > 5000
CCCc1cc(C)[nH]c(=O)c1CNC(=O)c1cc(NC2CCNCC2)cc2c1cnn2C(C)C | 26 | > 1250
Cc1cc(C(C)(C)C)[nH]c(=O)c1CNC(=O)c1cc(-c2ccc(N3CCN(C(C)C)CC3)nc2)cc2c1cnn2C(C)C | > 10000 | > 10000
Cc1cc(O)c(CNC(=O)c2cc(-c3ccc(N4CCN(C(C)C)CC4)nc3)cc3c2cnn3C(C)C)c(=O)[nH]1 | > 10000 | > 10000
CCCc1cc(C)[nH]c(=O)c1CNC(=O)c1cc(-c2ccc(N3CCN(C(C)C)CC3)nc2)c2cnn(C(C)C)c2c1 | 540 | > 5000
CCCc1cc(C)[nH]c(=O)c1CNC(=O)c1cc(-c2ccc(N3CCN(C(C)C)CC3)nc2)cc2c1cnn2CCCCCCO | 25 | 394
CCCc1cc(C)[nH]c(=O)c1CNC(=O)c1nn(C(C)C)c2ccc(-c3ccc(N4CCN(C(C)C)CC4)nc3)cc12 | > 5000 | > 5000
CCCc1cc(C)[nH]c(=O)c1CNC(=O)c1cc(-c2ccc(N3CCN(C(C)C)CC3)nc2)cc2c1cnn2C1CCCC1 | < 10 | 108
CC(C)N1CCN(c2ccc(-c3cc(C(=O)NCc4ccc[nH]c4=O)c4cnn(C(C)C)c4c3)cn2)CC1 | > 5000 | > 5000
CCCc1cc(C)[nH]c(=O)c1CNC(=O)c1cc(N2CCCNCC2)cc2c1cnn2C(C)C | 42 | > 2500
Cc1[nH]c(=O)[nH]c(=O)c1CNC(=O)c1cc(-c2ccc(N3CCN(C(C)C)CC3)nc2)cc2c1cnn2C(C)C | > 10000 | > 10000
CCCc1cc(C)[nH]c(=O)c1CNC(=O)c1cc(-c2ccc(F)cc2)cc2c1cnn2C(C)C | 48 | > 1250
Cc1cc(C2CCCC2)c(CNC(=O)c2cc(-c3ccc(N4CCN(C(C)C)CC4)nc3)cc3c2cnn3C(C)C)c(=O)[nH]1 | < 10 | 86
CCCc1cc(C)[nH]c(=O)c1CNC(=O)c1cc(Br)cc2c1cnn2C(C)C | 35 | > 5000
CCCc1cc(C)[nH]c(=O)c1CNC(=O)c1cc(-c2ccc(N3CCN(C(C)C)CC3)nc2)cc2c1cnn2CCC1CCCCC1 | > 1250 | > 2500
CCCc1cc(C)[nH]c(=O)c1CNC(=O)c1cccn2c(-c3ccc(N4CCN(C(C)C)CC4)nc3)cnc12 | > 5000 | > 5000
CCCc1cc(C)[nH]c(=O)c1CNC(=O)c1cc(-c2ccc(N3CCN(C(C)C)CC3)nc2)cc2c1cnn2CC1CCCCC1 | 697 | > 2500
Cc1cc(C(C)C)c(CNC(=O)c2cc(-c3ccc(N4CCN(C(C)C)CC4)nc3)cc3c2cnn3C(C)C)c(=O)[nH]1 | < 10 | 320
CCCc1cc(C)[nH]c(=O)c1CNC(=O)c1cnn2c(-c3ccc(N4CCN(C(C)C)CC4)nc3)cccc12 | > 5000 | > 5000
CCc1cc(C)c(CNC(=O)c2cc(-c3ccc(N4CCN(C(C)C)CC4)nc3)cc3c2cnn3C(C)C)c(=O)[nH]1 | 73 | > 5000
CCCc1cc(C)[nH]c(=O)c1CNC(=O)c1cc(-c2ccc(C(F)(F)F)cc2)cc2c1cnn2C(C)C | 66 | > 1250
